From ChEMBL document CHEMBL4513216, “Probing the Open Global Health Chemical Diversity Library for Multistage-Active Starting Points for Next-Generation Antimalarials” (ACS Infect Dis, 2020) come the findings set out here.

The nature of this series: Toxicity liver stage against HepG2, at 10uM. The series is classed as cell-based. Conditions: human, HepG2-A16-CD81EGFP cells; read-out: INHIBITION
Further details: test concentration 10 uM, cell line HepG2-A16-CD81EGFP. In a few lines:
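Uninfected HepG2-A16-CD81EGFP cells, 3 × 10^3 per well, 1536-well, plated on prespotted compound at 10 μM final, parasite-free screening media added to match infected plates; puromycin 10 μM positive, DMSO 0.5% negative; run in parallel with 48 h PbLuc assay at 37 °C, 5% CO2; viability by CellTiter-Glo luminescence, normalized to controls.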
On to `Cc1ccc(C(=O)N2CCC3(CC2)CN(c2ccccn2)CCO3)cc1`, for which the cytotoxicity at 10 µM is -75.4%.

On to `O=C(NC1CCC(C(=O)N2CCSCC2)CC1)N1CCOCC1` (stereo not drawn), for which the cytotoxicity at 10 µM is 13.1%.

As to `CN(Cc1nccn1C)c1ccc(-c2nccn2C)nn1`, the cytotoxicity at 10 µM is -6.45%. The same measure for `COCCN1C[C@H]2CN(C(=O)c3ccno3)CCN2C1=O`: 1.29%; for `CCCN1C(=O)C2(CCCCC2)NC1c1c[nH]nc1-c1cccnc1` (stereo not drawn): 4.59%. Under `Cc1cc(N2CCCC(c3nccnc3N(C)C)C2)ncn1` (stereo not drawn) stands -1.77%.

Regarding `Cc1nnc2n1CCN(c1nc3ccccc3o1)C2`, the cytotoxicity at 10 µM came to 3.51%. Under `CCC(c1ccc(F)cc1F)S(=O)(=O)CCO` (stereo not drawn) stands -137%; under `Cn1cc(N2CCN(c3ccc(C#N)cc3Br)CC2=O)cn1`, -5.48%; under `CCn1ncc2c1CN(C(=O)c1cc(C)oc1C)CC2COC` (stereo not drawn), 13%. The same measure for `CS(=O)(=O)Nc1ccc2c(c1)NC(=O)CC2c1cnn2cccnc12` (stereo not drawn): -1.77%. The same measure for `CO[C@@H]1CCN(C(=O)c2cnoc2C)[C@H]1Cc1ccccc1`: -72.3%; for `CC(C)c1nnc2n1CC(CNCc1ccncc1)CC2` (stereo not drawn): -17.5%. For the compound `O=C(Cc1cccnc1)NCCS(=O)(=O)c1ccccc1F`, the cytotoxicity at 10 µM was 6.72%.

With `CCC(=O)NC1CCCN(Cc2ccc(NC(C)=O)cc2)C1` (stereo not drawn), the cytotoxicity at 10 µM was -47.9%.

As to `Cc1cccc(CN2CC3(CCN(C(=O)C4CC4)CC3)OCC2=O)n1`, the cytotoxicity at 10 µM is -4.67%.

Take `c1cc(-c2ccc3c(c2)CCC32CCNCC2)ccn1`: the cytotoxicity at 10 µM came out at 8.86%. The same measure for `CCN(CC)C(=O)Nc1ccc(N2CCSCC2)cc1C`: -8.44%; for `CN(CC(=O)Nc1cc(CC2CCCCC2)n[nH]1)S(C)(=O)=O`: 3.44%. On to `COCC(=O)N[C@H]1C[C@@H](C(=O)NCCc2cccc(Cl)c2)N(C)C1`, for which the cytotoxicity at 10 µM stood at 1.72%. For `CNS(=O)(=O)c1cccc(CNC(=O)c2c(C)oc(C)c2C)c1`, the cytotoxicity at 10 µM was -1.3%. Under `Cc1nc(C)c2c(n1)CCN(Cc1nccn1C)CC2` stands -122%; under `CCc1cc(N2CCS(=O)(=O)CC2)n2nc(C)c(C)c2n1`, -4.02%; under `Cc1cc(NC(=O)N2CCC[C@@H]2CO)nn1-c1cccc(Cl)c1`, -1.08%. The same measure for `Cc1ccc(CN2C[C@@H]3[C@@H](C2)OCC(=O)N3Cc2ccncc2)s1`: -67.7%; for `Cc1cc(CN(C)C(=O)c2ccc(F)cc2F)no1`: -6.47%; for `COc1ccccc1Nc1nc2c(C)nn(C)c2c(=O)n1C`: 2.56%. The same measure for `NC(=O)c1cccc(C2CCN(c3ncccn3)CC2)n1`: 0.00505%; for `COc1ccccc1C(=O)N1CCN(C(=O)Cc2ccccn2)CC1`: -7.57%; for `COCC1c2nnn(C)c2CCN1C(=O)COc1ccccc1C` (stereo not drawn): -100%.

On to `O=c1[nH]c(-c2ccncc2)ncc1-c1ccnc(NC2CCCCC2)n1`, for which the cytotoxicity at 10 µM is -9.24%.

For the compound `Cn1cc(S(=O)(=O)N2CCCC2Cn2ccnc2)cn1` (stereo not drawn), the cytotoxicity at 10 µM stood at 6.58%. The same measure for `Cc1nc(-c2ccccc2C)n(CC(=O)NC(C)C2CC2)n1` (stereo not drawn): 20.8%; for `Cc1nc(C)c(CNC(=O)NC2CC(C)(C)OC2(C)C)s1` (stereo not drawn): -0.864%; for `O=C(C1CCOCC1)N1C[C@H]2CCC[C@@]2(COc2cccnc2)C1`: -1.18%. Under `O=C(c1ccccc1-n1cccn1)N1CCCN(c2cccnn2)CC1` stands 7.03%. The same measure for `CCC(C)CN(C)C(=O)NCc1ccccc1-n1cccn1` (stereo not drawn): 8.75%; for `Cc1ccc(CNC2(Cc3cc(-c4ccccn4)on3)COC2)o1`: 8.91%. With `CNC(=O)[C@@H]1C[C@H]2CN(Cc3c(C)noc3C)C[C@H]2N1C(C)C`, the cytotoxicity at 10 µM is -107%. For `Cc1ccc(CN2CCOCS2(=O)=O)cc1F`, the cytotoxicity at 10 µM worked out at 9.52%. Take `O=C1CCC2(CCC(NCc3ccoc3)CC2)N1` (stereo not drawn): the cytotoxicity at 10 µM stood at 1.14%. The same measure for `Cc1ccccc1Oc1ncccc1CNC1CCC1`: -1.27%; for `CN1CCN(CC2CC2)C(=O)c2cnc(N3CC[C@@H](O)C3)nc21`: 2.19%; for `Cc1ccc(N2CCCC(N3CCN(CC(F)F)CC3)C2=O)cc1` (stereo not drawn): 1.66%.

For the compound `CN(Cc1ccccc1Br)C(=O)Cn1nc(-c2ccc(F)cc2)oc1=O`, the cytotoxicity at 10 µM came to 9.46%. The same measure for `COC1CN(C(=O)Cc2cccs2)CCC(=O)N(C)c2ccccc21` (stereo not drawn): -11.6%. Regarding `CC(C)Oc1ccccc1CNC(=O)c1[nH]ncc1Br`, the cytotoxicity at 10 µM came out at 17.5%. Under `CC(NCc1ccncc1)c1ccc(N2CCN(C)CC2)c(F)c1` (stereo not drawn) stands 27.8%; under `NC(=O)CC1CCN(C(=O)NCCc2ccc(Cl)s2)CC1`, -8.03%. Consider `c1ccc(SCCN2CCCC(Cn3ccnc3)C2)cc1` (stereo not drawn), for which the cytotoxicity at 10 µM worked out at 2.92%. The same measure for `CCCn1nc(C)c(CN2CC3(CCOC3)CCC2=O)c1C` (stereo not drawn): 4.28%. Under `Fc1ccc(-c2nc(CNC3CCc4ncnn4C3)cs2)cc1` (stereo not drawn) stands -4.92%; under `CNC(=O)c1cn2cc(-c3cccc(Cl)c3)n(CC3CC3)c(=O)c2n1`, -37.4%. The same measure for `Cc1ccsc1C(=O)N1CCCn2nnc(Cn3cccn3)c2C1`: 7.37%. With `CC1CCc2nn(CCNC(=O)c3ccco3)c(=O)cc2C1` (stereo not drawn), the cytotoxicity at 10 µM was found to be 9.15%.

As for `Cc1ccc(CNC(=O)CCNS(C)(=O)=O)cc1`, the cytotoxicity at 10 µM is -5.07%. Under `CC(C)(CNC(=O)c1ccco1)NC(=O)OC(C)(C)C` stands -2.43%; under `Cc1ncsc1CCN(C)Cc1ccc(Br)o1`, -43%; under `CCn1cnnc1CCNC(=O)c1ccc(F)c(Br)c1`, 5.36%.

Regarding `O=C(c1cncnc1)N1Cc2ccccc2OC2(CCOCC2)C1`, the cytotoxicity at 10 µM is -8.46%. Under `O=C(c1nc(-c2ccc3cc[nH]c3c2)no1)N1CCCC1` stands -3.29%.

As to `CC1CCN(CC(O)CNc2ccc(Cl)cn2)CC1` (stereo not drawn), the cytotoxicity at 10 µM was found to be 17.2%. The same measure for `Cc1nc(C(=O)N2CCCC(c3nc(C(C)C)cs3)C2)c[nH]1` (stereo not drawn): -41.7%; for `Cn1ccnc1C(NCc1ccc(Br)cc1)c1ccccc1` (stereo not drawn): -6.39%; for `CCn1cc(CN(C)S(=O)(=O)c2cc(Cl)ccc2Cl)cn1`: 8.6%. Regarding `COc1ccc(NC(=O)c2ccc(-n3ncc(C#N)c3N)cc2)cn1`, the cytotoxicity at 10 µM is -5.77%. For `Cc1c(C(C)NC2CCOCC2)cnn1-c1ccc(F)cc1F` (stereo not drawn), the cytotoxicity at 10 µM is -8.87%. Consider `O=C(O)C(c1ccc2c(c1)OCCO2)N1CCCC1` (stereo not drawn), for which the cytotoxicity at 10 µM is -5.38%.

For the compound `Fc1ccccc1CN1CCCC(NC2CCOCC2)C1` (stereo not drawn), the cytotoxicity at 10 µM worked out at 6.56%. Under `CC(C)CC(NC(=O)C1=CCCC1)C(=O)N1CCC(CO)CC1` (stereo not drawn) stands 8.23%; under `Cc1c(CN2CCC(C(=O)O)(n3ccnc3)CC2)oc2ccccc12`, -4.86%. The same measure for `CNc1ccnc(N2CCC(c3nnc(CN4CCCC4)n3C)CC2)n1`: 0.715%. Under `CCN1CC2(CCC1=O)CCN(C(=O)c1ccc(C)cc1O)CC2` stands -0.0198%.
